Measured values from different studies.
Each line is one published result; the experiments were not run side by side.
Organism: Salmonella enterica
Effect on: microbial growth

SMILES	technique	strain	time	pH	MIC
CC1=NN(CNc2ccccc2[N+](=O)[O-])C(=O)C1=NNn1c(-c2ccccc2)nc2ccccc2c1=O	broth dilution	PARATYPHI	24 h		50.4 µM
CCCCCCCCCCCC(=O)OC[C@H]1O[C@@H](n2cc(C)c(=O)[nH]c2=O)C[C@@H]1OC(=O)c1ccc(C(C)(C)C)cc1	broth dilution	TYPHI			0.5 µg/mL
CC1=NN(CNc2ccc(Cl)cc2)C(=O)C1=NNn1c(-c2ccccc2)nc2ccccc2c1=O	broth dilution	PARATYPHI	24 h		103 µM
CO/N=C(\C(=O)N[C@@H]1C(=O)N2C(C(=O)O)=C(CSc3nc(=O)c(=O)[nH]n3C)CS[C@H]12)c1csc(N)n1		CHOLERAESUIS	20 h	pH 5.5	0.125 µg/mL
CC1=NN(CNc2ccc(C(=O)O)cc2)C(=O)C1=NNn1c(-c2ccccc2)nc2ccccc2c1=O	broth dilution	PARATYPHI	24 h		50.5 µM
O=C(O)c1cn(C2CC2)c2cc(N3CCNCC3)c(F)cc2c1=O	broth dilution	TYPHI	24 h		62.5 µg/mL
CCCCCCCCCCCC(=O)OC[C@H]1O[C@@H](n2cc(C)c(=O)[nH]c2=O)C[C@@H]1O	broth dilution	TYPHI			1 µg/mL
O=C1NN=C(N=Cc2ccc(O)cc2O)C1=NNn1c(-c2ccccc2)nc2ccccc2c1=O	broth dilution	PARATYPHI	24 h		53.5 µM
O=C(N[C@H](CO)[C@H](O)c1ccc([N+](=O)[O-])cc1)C(Cl)Cl		CHOLERAESUIS	20 h	pH 5.5	2 µg/mL
CC(=O)NCN1N=C(C)C(=NNn2c(-c3ccccc3)nc3ccccc3c2=O)C1=O	broth dilution	PARATYPHI	24 h		59.9 µM
CS(=O)(=O)c1ccc([C@@H](O)[C@@H](CF)NC(=O)C(Cl)Cl)cc1		CHOLERAESUIS	20 h	pH 7	4 µg/mL
C[C@H]1COc2c(N3CCN(C)CC3)c(F)cc3c(=O)c(C(=O)O)cn1c23	agar dilution	TYPHI			≤ 0.03 µg/mL
O=C1NN=C(N=Cc2ccccc2)C1=NNn1c(-c2ccccc2)nc2ccccc2c1=O	broth dilution	PARATYPHI	24 h		114 µM
CC1(C)S[C@@H]2[C@H](NC(=O)[C@H](N)c3ccccc3)C(=O)N2[C@H]1C(=O)O	broth dilution	PARATYPHI	16 h		32 µg/mL
[H]/N=C(/N)N[C@H]1[C@H](O)[C@@H](O)[C@H](O[C@@H]2O[C@@H](C)[C@](O)(C=O)[C@H]2O[C@@H]2O[C@@H](CO)[C@H](O)[C@@H](O)[C@@H]2NC)[C@@H](N/C(N)=N\[H])[C@@H]1O		CHOLERAESUIS	20 h	pH 7	4100 µg/mL
C[C@H]1[C@H](NC(=O)/C(=N\OC(C)(C)C(=O)O)c2csc(N)n2)C(=O)N1S(=O)(=O)O	agar dilution	TYPHI			≤ 0.03 µg/mL
CO/N=C(\C(=O)N[C@@H]1C(=O)N2C(C(=O)O)=C(CSC(=O)c3ccco3)CS[C@H]12)c1csc(N)n1		ENTERITIDIS	20 h	pH 5.5	1 µg/mL
CO[C@H]1O[C@H](COC(c2ccccc2)(c2ccccc2)c2ccccc2)[C@@H](OC(=O)c2ccc(C(C)(C)C)cc2)[C@H](OC(=O)c2ccc(C(C)(C)C)cc2)[C@H]1OC(=O)c1ccc(C(C)(C)C)cc1	broth dilution	TYPHI			2 µg/mL
CCn1cc(C(=O)O)c(=O)c2ccc(C)nc21	broth dilution	TYPHI	24 h		15.6 µg/mL
CCN1CCN(c2cc3c(cc2F)c(=O)c(C(=O)O)cn3C2CC2)CC1		CHOLERAESUIS	20 h	pH 7.2	0.0625 µg/mL
